Test results as given in ChEMBL document CHEMBL3751842, “Novel triazolothiadiazines act as potent anticancer agents in liver cancer cells through Akt and ASK-1 proteins” (Bioorg Med Chem, 2016).
Calls of active or inactive are those of the source. No cut-off for these calls is given here.

Assays:
MCF7 = experiment: Cytotoxicity against human MCF7 cells assessed as growth inhibition after 72 hrs by sulforhodamine B assay; format: functional, cell-based
Procedure, shortened: (§1)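 Cells were grown at 37°C, 5% CO2 in DMEM with 10% FBS. They were seeded at 1000–3000 cells/well, grown 24 h, then exposed to compound at 2.5–40 µM for 72 h. Cells were fixed in 10% TCA for 1 h at 4°C, stained with 0.4% SRB in 1% acetic acid for 10 min, and the dye solubilized in 10 mM Tris. Absorbance was read at 515 nm; runs were in triplicate; IC50 was calculated, with fits of R2 0.8–1 accepted.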

[1] = Cytotoxicity against human HuH7 cells assessed as growth inhibition after 72 hrs by sulforhodamine B assay; format: functional, cell-based, Huh-7; procedure, shortened: as §1
[2] = Cytotoxicity against human HCT116 cells assessed as growth inhibition after 72 hrs by sulforhodamine B assay; format: functional, cell-based, HCT-116; procedure, shortened: as §1
[3] = Cytotoxicity against human Mahlavu cells assessed as growth inhibition after 72 hrs by sulforhodamine B assay; format: functional, cell-based; procedure, shortened: as §1
HepG2 = experiment: Cytotoxicity against human HepG2 cells assessed as growth inhibition after 72 hrs by sulforhodamine B assay; format: functional, cell-based; procedure, shortened: as §1
[4] = Cytotoxicity against human Hep3B cells assessed as growth inhibition after 72 hrs by sulforhodamine B assay; format: functional, cell-based, Hep 3B2; procedure, shortened: as §1
[5] = Cytotoxicity against human FOCUS cells assessed as growth inhibition after 72 hrs by sulforhodamine B assay; format: functional, cell-based; procedure, shortened: as §1
[6] = Cytotoxicity against human SNU475 cells assessed as growth inhibition after 72 hrs by sulforhodamine B assay; format: functional, cell-based, SNU-475; procedure, shortened: as §1
Huh-7 [7] = experiment: Induction of apoptosis in human HuH7 cells assessed as nuclear condensation at 10 uM after 48 hrs by Hoechst 33258 staining-based immunofluorescence microscopy; format: functional, cell-based
Procedure, shortened: (§2)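 Cells on coverslips were incubated overnight, then treated with 10 µM compound or DMSO for 48 h. They were washed in ice-cold PBS, fixed in cold methanol for 10 min, and stained with 1 µg/mL Hoechst 33258 for 5 min in the dark. Nuclei were examined by fluorescence microscopy with a 40x objective.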

Huh-7 [8] = experiment: Induction of apoptosis in human HuH7 cells assessed as horseshoe nuclear structure at 10 uM after 48 hrs by Hoechst 33258 staining-based immunofluorescence microscopy; format: functional, cell-based; procedure, shortened: as §2
Huh-7 [9] = experiment: Cytotoxicity against human HuH7 cells assessed as cell impedance at IC25 to IC100 measured every 30 mins for 72 hrs by RT-CES assay; format: functional, cell-based; conditions: TDE = time-dependent effect
Procedure, shortened: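 Huh7 cells were seeded at 1000–5000 cells/well on electrode plates. […] Impedance was read as cell index every 10 min for the first 24 h, then every 30 min, over 72 h. Data were normalized to DMSO; inhibition (%) = [1 − (CI treated/CI DMSO)] × 100. Each experiment was run at least three times.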

[10] = Homo sapiens, MCF7, 72 h, read-out: IC50
[11] = Homo sapiens, Huh-7, 72 h, read-out: IC50
[12] = Homo sapiens, HCT-116, 72 h, read-out: IC50
[13] = Homo sapiens, HepG2, 72 h, read-out: IC50
[14] = Homo sapiens, Hep3B, 72 h, read-out: IC50
[15] = Homo sapiens, SNU-475, 72 h, read-out: IC50
[16] = Homo sapiens, Mahlavu, 72 h, read-out: IC50
[17] = Homo sapiens, FOCUS, 72 h, read-out: IC50

CC(c1ccc(-c2ccccc2)c(F)c1)c1nnc2n1N=C(c1ccccc1)CS2 (stereo not given)
IC50 (MCF7; [10]): 7.4 µM | IC50 [1, 11]: 6.7 µM | IC50 [2, 12]: 9.7 µM

COc1ccc2cc(C(C)c3nnc4n3N=C(c3ccc(F)cc3)CS4)ccc2c1 (stereo not given)
IC50 (MCF7; [10]): 15.8 µM | IC50 [1, 11]: 7 µM | IC50 [2, 12]: 13.1 µM

CC(C)Cc1ccc(C(C)c2nnc3n2N=C(c2ccc(C(F)(F)F)cc2)CS3)cc1 (stereo not given)
IC50 (MCF7; [10]): 4.2 µM | IC50 [1, 11]: 8.4 µM | IC50 [2, 12]: 6.5 µM

COc1ccc2cc(C(C)c3nnc4n3N=C(c3ccc(C)cc3)CS4)ccc2c1 (stereo not given)
IC50 (MCF7; [10]): 11 µM | IC50 [1, 11]: 8.2 µM | IC50 [2, 12]: 10.2 µM

CC(c1ccc(-c2ccccc2)c(F)c1)c1nnc2n1N=C(c1ccc(C(F)(F)F)cc1)CS2 (stereo not given)
IC50 (MCF7; [10]): 4.3 µM | IC50 [1, 11]: 9.4 µM | IC50 [2, 12]: 6.1 µM

COc1ccc2cc(C(C)c3n[nH]c(=S)n3N)ccc2c1 (stereo not given)
IC50 ([3]; mahlavu): Not Active | IC50 (HepG2; [13]): 40 µM | IC50 [4, 14]: 1.9 µM | IC50 (MCF7; [10]): 22.3 µM | IC50 ([5]; focus): Not Active | IC50 [6, 15]: 15.9 µM | IC50 [1, 11]: 40.8 µM | IC50 [2, 12]: 20.2 µM

CC(c1ccc(-c2ccccc2)c(F)c1)c1n[nH]c(=S)n1N (stereo not given)
IC50 ([3]; mahlavu): Not Active | IC50 (HepG2; [13]): 21.4 µM | IC50 ([4]; hep 3b2): Not Active | IC50 (MCF7; mcf7): Not Active | IC50 ([5]; focus): Not Active | IC50 ([6]; snu-475): Not Active | IC50 [1, 11]: 43.1 µM | IC50 ([2]; hct-116): Not Active

CC(C)Cc1ccc(C(C)c2nnc3n2N=C(c2ccc(OC(F)(F)F)cc2)CS3)cc1 (stereo not given)
Activity (Huh-7 [7]): Active | IC50 [3, 16]: 9.1 µM | IC50 (HepG2; [13]): 9.7 µM | Activity (Huh-7 [8]): Active | IC50 [4, 14]: 6.4 µM | IC50 (MCF7; [10]): 1.1 µM | IC50 [5, 17]: 8.8 µM | IC50 [6, 15]: 6.8 µM | IC50 [1, 11]: 3.6 µM | IC50 [2, 12]: 3 µM | Activity (Huh-7 [9]): tde

COc1ccc2cc([C@H](C)C(=O)O)ccc2c1 [NAPROXEN]
IC50 ([3]; mahlavu): Not Active | IC50 (HepG2; hepg2): Not Active | IC50 ([4]; hep 3b2): Not Active | IC50 (MCF7; mcf7): Not Active | IC50 ([5]; focus): Not Active | IC50 ([6]; snu-475): Not Active | IC50 ([1]; huh-7): Not Active | IC50 ([2]; hct-116): Not Active

CC(c1ccc(-c2ccccc2)c(F)c1)c1nnc2n1N=C(c1ccc(Br)cc1)CS2 (stereo not given)
Activity (Huh-7 [7]): inactive | IC50 [3, 16]: 6.2 µM | IC50 (HepG2; [13]): 3.7 µM | Activity (Huh-7 [8]): inactive | IC50 [4, 14]: 1.5 µM | IC50 (MCF7; [10]): 7.4 µM | IC50 [5, 17]: 8.5 µM | IC50 [6, 15]: 7 µM | IC50 [1, 11]: 5 µM | IC50 [2, 12]: 7.1 µM | Activity (Huh-7 [9]): tde

COc1ccc2cc(C(C)c3nnc4n3N=C(c3ccc([N+](=O)[O-])cc3)CS4)ccc2c1 (stereo not given)
IC50 (MCF7; [10]): 18.8 µM | IC50 [1, 11]: 14.7 µM | IC50 [2, 12]: 15.1 µM

CC(C)Cc1ccc(C(C)c2nnc3n2N=C(c2ccc([N+](=O)[O-])cc2)CS3)cc1 (stereo not given)
IC50 (MCF7; mcf7): Not Active | IC50 ([1]; huh-7): Not Active | IC50 ([2]; hct-116): Not Active

CC(c1ccc(-c2ccccc2)c(F)c1)c1nnc2n1N=C(c1ccc(F)cc1)CS2 (stereo not given)
Activity (Huh-7 [7]): Active | IC50 [3, 16]: 7.4 µM | IC50 (HepG2; [13]): 5.1 µM | Activity (Huh-7 [8]): Active | IC50 [4, 14]: 2.6 µM | IC50 (MCF7; [10]): 8.1 µM | IC50 [5, 17]: 3.5 µM | IC50 [6, 15]: 6.6 µM | IC50 [1, 11]: 4.9 µM | IC50 [2, 12]: 10.5 µM | Activity (Huh-7 [9]): tde

COc1ccc2cc(C(C)c3nnc4n3N=C(c3ccc(C(F)(F)F)cc3)CS4)ccc2c1 (stereo not given)
IC50 (MCF7; [10]): 6.9 µM | IC50 [1, 11]: 14.8 µM | IC50 [2, 12]: 10.8 µM

CC(C)Cc1ccc(C(C)c2nnc3n2N=C(c2ccc(Cl)cc2)CS3)cc1 (stereo not given)
IC50 (MCF7; [10]): 8.8 µM | IC50 [1, 11]: 5.7 µM | IC50 [2, 12]: 6.7 µM

CC(C)Cc1ccc(C(C)c2n[nH]c(=S)n2N)cc1 (stereo not given)
IC50 [3, 16]: 16.2 µM | IC50 (HepG2; hepg2): Not Active | IC50 [4, 14]: 13.1 µM | IC50 (MCF7; [10]): 16.1 µM | IC50 ([5]; focus): Not Active | IC50 [6, 15]: 11.7 µM | IC50 [1, 11]: 23 µM | IC50 [2, 12]: 27.4 µM

CC(C)Cc1ccc(C(C)c2nnc3n2N=C(c2ccccc2)CS3)cc1 (stereo not given)
IC50 (MCF7; [10]): 9.7 µM | IC50 [1, 11]: 6.1 µM | IC50 [2, 12]: 7.6 µM
